Values joined by “and” are separate entries in the source; they are usually repeats but may differ in a detail not shown here. Equal values may be shown once. “Also recorded” adds a separate entry of the source. Read-outs that look alike come from different tables or passages of the source.
Assays:
rat PPARα = target: T1, rat PPARα (Rattus norvegicus, UniProt P37230); assay: Rat PPARα reporter gene assay in COS-1 cells; assay type: cell-based; conditions: concentration showing 20% of the agonistic activity of 30 μM BZF; ±SD
T1 sequence (P37230 1-468): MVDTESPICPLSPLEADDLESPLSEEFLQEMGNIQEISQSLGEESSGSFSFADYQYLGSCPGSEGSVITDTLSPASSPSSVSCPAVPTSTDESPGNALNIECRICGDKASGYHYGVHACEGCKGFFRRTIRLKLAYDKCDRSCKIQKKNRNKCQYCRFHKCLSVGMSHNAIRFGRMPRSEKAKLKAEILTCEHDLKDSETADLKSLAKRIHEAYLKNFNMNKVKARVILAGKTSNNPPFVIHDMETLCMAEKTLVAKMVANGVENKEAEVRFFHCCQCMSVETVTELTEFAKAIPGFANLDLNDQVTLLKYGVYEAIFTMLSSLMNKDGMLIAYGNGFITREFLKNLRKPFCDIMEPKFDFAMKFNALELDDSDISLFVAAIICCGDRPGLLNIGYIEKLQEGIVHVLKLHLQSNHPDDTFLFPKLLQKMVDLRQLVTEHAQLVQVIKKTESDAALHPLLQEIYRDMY

mouse CAR = conditions: cited from earlier work
rat CAR [1] = target: T2, rat CAR (Rattus norvegicus, UniProt Q9QUS1); assay type: cell-based; conditions: 3–10 μM
T2 sequence (Q9QUS1 1-358): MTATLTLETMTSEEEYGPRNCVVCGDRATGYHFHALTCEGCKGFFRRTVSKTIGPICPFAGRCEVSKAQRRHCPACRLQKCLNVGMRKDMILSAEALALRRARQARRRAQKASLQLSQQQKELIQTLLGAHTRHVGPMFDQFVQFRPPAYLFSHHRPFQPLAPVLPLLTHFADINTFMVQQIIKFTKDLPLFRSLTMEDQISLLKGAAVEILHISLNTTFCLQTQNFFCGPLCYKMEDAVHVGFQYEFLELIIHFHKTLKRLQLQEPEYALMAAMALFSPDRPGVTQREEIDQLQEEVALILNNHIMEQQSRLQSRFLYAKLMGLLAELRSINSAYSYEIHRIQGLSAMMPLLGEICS
In short: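 Microsomal mix: NADPH-generating system plus PB/MC-induced male SD rat liver microsomes (60 mg protein) in pH 7.4 phosphate, 30 min, 37 °C; boiled-microsome control. Extracts dried, redissolved in DMSO, diluted into serum-free medium. CAR-transfected COS-1 cells dosed 12 h after transfection, 24 h exposure. Firefly/Renilla luciferase read as fold vs vehicle; 3 experiments, Student's t-test vs boiled.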

human CAR = conditions: cited from earlier work
rat PXR [2] = target: T3, rat PXR (Rattus norvegicus, UniProt Q9R1A7); assay: Rat PXR reporter gene assay in COS-1 cells; assay type: cell-based; conditions: concentration showing 20% of the agonistic activity of 1 μM PCN; ±SD
T3 sequence (Q9R1A7 1-431): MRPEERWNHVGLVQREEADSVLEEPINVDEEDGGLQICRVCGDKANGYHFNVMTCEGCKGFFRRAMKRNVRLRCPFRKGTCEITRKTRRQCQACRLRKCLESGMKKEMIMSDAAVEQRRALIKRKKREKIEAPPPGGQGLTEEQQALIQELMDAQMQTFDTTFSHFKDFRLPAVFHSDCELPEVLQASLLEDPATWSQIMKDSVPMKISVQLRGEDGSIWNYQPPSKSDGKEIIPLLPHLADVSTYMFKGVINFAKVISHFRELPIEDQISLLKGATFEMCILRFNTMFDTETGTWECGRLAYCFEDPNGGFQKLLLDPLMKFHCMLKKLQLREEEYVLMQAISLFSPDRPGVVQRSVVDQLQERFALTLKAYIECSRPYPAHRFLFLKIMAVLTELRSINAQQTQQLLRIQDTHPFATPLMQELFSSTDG
In short: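 COS-1 cells (1×10^4/well) co-transfected with rat PXR expression, reporter and Renilla control plasmids via jetPEI. After 24 h, test compound or 0.1% DMSO added in serum-free D-MEM for 24 h. Dual-luciferase read-out, firefly normalized to Renilla, fold vs vehicle. REC20: concentration reaching 20% of 1 μM PCN activity. Mean ± SD, ≥3 experiments in duplicate; Dunnett's test.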

rat PXR [3] = target: T3, rat PXR; assay type: cell-based; conditions: microsomes of PB- and MC-treated rats, NADPH, vs boiled microsomes
In short: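 Test compound (1 μmol) incubated 30 min at 37 °C in 0.1 M K,Na-phosphate pH 7.4. Mix held an NADPH-generating system and liver microsomes (60 mg protein) from male SD rats given PB 80 mg/kg i.p. plus MC 25 mg/kg p.o. daily for 3 d. Boiled microsomes were the control. Ethyl acetate extract went into DMSO and onto transfected COS-1 cells for 24 h. Normalized firefly/Renilla fold vs vehicle; n=3, t-test.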

rat CAR [4] = target: T2, rat CAR; assay: Rat CAR reporter gene assay in COS-1 cells; assay type: cell-based
mouse PPARα = conditions: among 12 pyrethroid pesticides; ref Takeuchi et al., 2006; cited from earlier work

Row | Compound | Agonistic activity REC20 PPARα (rat PPARα) | Mouse CAR agonistic activity (mouse CAR; ref Abass et al. (2012)) | Mouse CAR agonistic activity (mouse CAR; ref Baldwin and Roling (2009)) | Change of CAR inverse agonistic activity after incubation with liver microsomes (rat CAR [1]) | Human CAR agonistic activity (human CAR; ref Abass et al. (2012)) | Human CAR agonistic activity (human CAR; ref Baldwin and Roling (2009)) | Agonistic activity REC20 PXR (rat PXR [2]) [µM] | Change of PXR activity upon incubation with rat liver microsomes (rat PXR [3]) | Effect on CAR activation induced by artemisinin (rat CAR [4]; artemisinin 10 μM, test compound 0.1–30 μM) | Agonistic activity REC20 CAR (rat CAR [4]; concentration showing 20% of the agonistic activity of 30 μM artemisinin, ±SD) | Inverse agonistic activity RIC20 CAR (rat CAR [4]; concentration showing 80% of the activity of the vehicle control, ±SD) | CAR inverse agonistic activity (in words) (rat CAR [4]; up to 30 μM) | Mouse PPARα activation (mouse PPARα)
1 | CC(C)C(C(=O)OC(C#N)c1cccc(Oc2ccccc2)c1)c1ccc(Cl)cc1 (stereo not shown) [fenvalerate] | - ^c (No effect (REC20 > 30 μM)) | not mouse CAR | agonists | tended to decrease | possessed agonistic activity | agonists | 0.617 ± 0.138 | markedly decreased; also recorded: significantly decreased | significantly inhibited CAR activation by artemisinin | - ^c (No effect (REC20 > 30 μM)) | 0.846 µM and 0.846 ± 0.394 µM | showed CAR inverse agonistic activity | –
2 | pyrethrin | – | – | – | – | – | – | – | – | – | – | – | – | activated mouse PPARα
